{"source": "ChEMBL document CHEMBL4052787", "about": "“Development of novel LP1-based analogues with enhanced delta opioid receptor profile” (Bioorg Med Chem, 2017)", "key": {"[1]": {"target": "Kappa-type opioid receptor (Cavia porcellus) (UniProt P41144)", "sequence (P41144 whole entry)": "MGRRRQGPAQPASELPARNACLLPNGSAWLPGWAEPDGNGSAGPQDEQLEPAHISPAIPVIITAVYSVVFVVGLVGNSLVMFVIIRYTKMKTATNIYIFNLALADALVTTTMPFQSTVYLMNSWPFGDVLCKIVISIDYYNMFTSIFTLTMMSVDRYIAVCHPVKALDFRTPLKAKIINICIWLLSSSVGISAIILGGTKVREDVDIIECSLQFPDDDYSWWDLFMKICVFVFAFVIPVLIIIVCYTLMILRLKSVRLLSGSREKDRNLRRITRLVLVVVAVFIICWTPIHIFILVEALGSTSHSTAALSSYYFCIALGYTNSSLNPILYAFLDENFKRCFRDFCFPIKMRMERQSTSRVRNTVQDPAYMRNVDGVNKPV", "experiment": "Potency index, ratio of LP1 Ki to compound Ki for KOR in guinea pig brain membranes", "format": "cell membranes", "settings": "Membrane"}, "[2]": {"target": "Kappa-type opioid receptor (Cavia porcellus) (UniProt P41144)", "experiment": "Antagonist activity at KOR in Dunkin-Hartley guinea pig ileum assessed as inhibition of electrically induced contractions after 5 mins by measuring ratio of IC50 for test compounds in presence and absence of nBNI", "procedure,_shortened": "(§1)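 Isolated tissue (ileum for MOR/KOR, vas deferens for DOR) pre-incubated with a 1 μM selective antagonist (NLX or NTI 20 min; norBNI 30 min), then agonist curves repeated. Ke from ratio of IC50 with and without antagonist, by single dose method. Mean ± SEM of four independent tissues.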"}, "[3]": {"species_on_record": "Rattus norvegicus", "experiment": "Ratio of Ki for DOR in rat brain membranes to Ki for MOR in rat brain membranes", "format": "cell membranes", "procedure,_shortened": "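Ratio of Ki values: DOR Ki (rat brain, [3H]-DPDPE, 2 nM) divided by MOR Ki (rat brain, [3H]-DAMGO, 1 nM), both from 45 min, 35 °C competition binding in 50 mM Tris-HCl pH 7.4.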"}, "[4]": {"test_system": "Rattus norvegicus", "experiment": "Antinociceptive activity in rat assessed as reduction in response to heat administered ip measured 45 to 180 mins post dose by tail-flick test", "format": "functional, organism-based"}, "[5]": {"target": "Delta-type opioid receptor (Rattus norvegicus, UniProt P33533)", "sequence (P33533 whole entry)": "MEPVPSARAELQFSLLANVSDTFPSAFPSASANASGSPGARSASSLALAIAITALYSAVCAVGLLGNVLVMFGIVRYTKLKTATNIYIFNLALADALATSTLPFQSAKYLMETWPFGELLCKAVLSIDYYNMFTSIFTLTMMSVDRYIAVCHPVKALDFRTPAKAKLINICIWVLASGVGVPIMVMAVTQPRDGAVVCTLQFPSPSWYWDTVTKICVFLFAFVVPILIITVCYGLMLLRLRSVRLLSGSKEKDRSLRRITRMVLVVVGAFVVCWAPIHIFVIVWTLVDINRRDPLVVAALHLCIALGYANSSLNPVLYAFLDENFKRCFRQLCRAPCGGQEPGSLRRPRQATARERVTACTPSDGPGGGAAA", "experiment": "Displacement of [3H]-DPDPE from DOR in rat brain membranes by liquid scintillation counting analysis", "format": "cell membranes, Membrane", "procedure,_shortened": "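Rat brain membranes at 0.5 mg/ml protein, 45 min at 35 °C with 2 nM [3H]-DPDPE in 50 mM Tris-HCl pH 7.4. Competitor range 10^-11 to 10^-5 M. Nonspecific binding with 10 μM naloxone. Filtered through PEI-soaked GF/B, scintillation counted. Ki derived; three separate experiments in duplicate.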"}, "[6]": {"experiment": "Ratio of Ki for KOR in guinea pig brain membranes to Ki for MOR in rat brain membranes", "format": "cell membranes", "procedure,_shortened": "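Ratio of KOR Ki (guinea pig brain, 1 nM [3H]-(+)-U69,593, 30 min at 30 °C) to MOR Ki (rat brain, 1 nM [3H]-DAMGO, 45 min at 35 °C).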"}, "[7]": {"target": "Kappa-type opioid receptor (Cavia porcellus, UniProt P41144)", "sequence (P41144 whole entry)": "as the sequence (P41144 whole entry) above", "experiment": "Displacement of [3H]-(+)-U69,593 from KOR in guinea pig brain membranes by liquid scintillation counting analysis", "format": "cell membranes, Membrane", "procedure,_shortened": "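Guinea pig brain membranes (0.5 mg/ml) incubated 30 min at 30 °C with 1 nM [3H]-(+)-U69,593. Compounds tested from 10^-11 to 10^-5 M. Nonspecific binding with 10 μM unlabeled naloxone. GF/B filtration, liquid scintillation counting. Ki calculated; means of three experiments, each in duplicate.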"}, "[8]": {"experiment": "Agonist activity at DOR in CD-1 mouse vasa deferentia assessed as inhibition of electrically induced contractions after 5 mins", "procedure,_shortened": "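Mouse vas deferens at 0.5 g tension; after equilibration, pulses 20 Hz, 0.5 ms, 1 s duration every 40 s. After 60 min equilibration in Krebs, cumulative compound additions, minimum 5 min apart. Contraction inhibition as percent of baseline; IC50 from linear regression of log concentration–effect curves, at least three trials.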"}, "[9]": {"species_on_record": "Rattus norvegicus", "experiment": "Antinociceptive activity in rat assessed as reduction in response to heat pretreated with naloxone for 30 mins prior to compound treatment by tail-flick test", "format": "functional"}, "[10]": {"test_system": "Rattus norvegicus", "experiment": "Antinociceptive activity in rat assessed as reduction in response to heat administered ip measured 60 mins post dose by tail-flick test", "format": "functional"}, "[11]": {"species_on_record": "Mus musculus", "experiment": "Antagonist activity at DOR in CD-1 mouse vasa deferentia assessed as inhibition of electrically induced contractions after 5 mins by measuring ratio of IC50 for test compounds in presence and absence of […]", "procedure,_shortened": "as §1"}, "[12]": {"target": "Mu-type opioid receptor (Cavia porcellus) (UniProt P97266)", "sequence (P97266 whole entry)": "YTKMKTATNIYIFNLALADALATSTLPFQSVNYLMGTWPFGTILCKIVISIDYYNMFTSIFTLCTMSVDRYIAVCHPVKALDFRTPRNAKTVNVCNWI", "experiment": "Antagonist activity at MOR in Dunkin-Hartley guinea pig ileum assessed as inhibition of electrically induced contractions after 5 mins by measuring ratio of IC50 for test compounds in presence and absence of NLX", "procedure,_shortened": "as §1"}, "[13]": {"target": "mu/kappa opioid receptor (Cavia porcellus, UniProt P41144+P97266)", "experiment": "Agonist activity at MOR/KOR in Dunkin-Hartley guinea pig ileum assessed as inhibition of electrically induced contractions after 5 mins", "procedure,_shortened": "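Guinea pig ileum longitudinal muscle/myenteric plexus strips from male guinea pigs (200–300 g), 2 g load. Transmural single pulses 0.1 Hz, 0.3 ms, 200 mA. After 60–90 min equilibration in Krebs, compounds added cumulatively, at least 5 min each. Percent inhibition of contraction; IC50 by linear regression of log concentration–effect curves, at least three trials.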"}, "[14]": {"target": "Mu-type opioid receptor (Rattus norvegicus, UniProt P33535)", "sequence (P33535 whole entry)": "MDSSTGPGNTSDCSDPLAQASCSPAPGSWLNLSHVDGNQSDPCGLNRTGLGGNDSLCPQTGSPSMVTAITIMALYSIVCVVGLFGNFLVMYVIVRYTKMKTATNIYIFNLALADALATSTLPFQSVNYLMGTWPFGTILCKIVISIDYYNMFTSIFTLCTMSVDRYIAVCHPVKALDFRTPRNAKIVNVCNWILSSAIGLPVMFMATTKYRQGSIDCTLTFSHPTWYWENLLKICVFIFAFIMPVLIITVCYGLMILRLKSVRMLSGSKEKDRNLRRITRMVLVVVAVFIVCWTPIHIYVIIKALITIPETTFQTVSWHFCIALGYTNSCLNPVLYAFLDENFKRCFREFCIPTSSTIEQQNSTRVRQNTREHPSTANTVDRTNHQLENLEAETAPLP", "experiment": "Displacement of [3H]-DAMGO from MOR in rat brain membranes by liquid scintillation counting analysis", "format": "cell membranes, Membrane", "procedure,_shortened": "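Rat brain membranes, 0.4 mg/ml protein, incubated 45 min at 35 °C with 1 nM [3H]-DAMGO in 50 mM Tris-HCl pH 7.4. Filtration on PEI-presoaked GF/B filters, scintillation counting. Ki calculated; three experiments, each in duplicate.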"}, "[15]": {"test_system": "Rattus norvegicus", "experiment": "Antinociceptive activity in rat assessed as reduction in response to heat administered ip measured 240 mins post dose by tail-flick test", "format": "functional, organism-based"}}, "note": "Activity calls are given as the source filed them. The rule behind the calls is not given here.", "data": [{"smiles": "COC(CN1CC[C@@]2(C)c3cc(O)ccc3C[C@@H]1[C@@H]2C)c1ccccc1", "note": "(stereo partly specified)", "values": [{"measurement": "Ratio Ki", "setting": "[1]", "value": 7}, {"measurement": "Ke", "setting": "[2]", "value": "> 3000", "unit": "nM"}, {"measurement": "Ratio Ki", "setting": "[3]", "value": 6.1}, {"measurement": "Activity", "setting": "[4]", "value": "Active"}, {"measurement": "Ki", "setting": "[5]", "value": 6.6, "unit": "nM"}, {"measurement": "Ratio Ki", "setting": "[6]", "value": 14.1}, {"measurement": "Ki", "setting": "[7]", "value": 15.2, "unit": "nM"}, {"measurement": "IC50", "setting": "[8]", "value": 4.4, "unit": "nM"}, {"measurement": "Activity", "setting": "[9]", "value": "inactive"}, {"measurement": "ED50", "setting": "[10]; 1 h", "value": 0.9, "unit": "mg/kg"}, {"measurement": "Ke", "setting": "[11]", "value": 3.9, "unit": "nM"}, {"measurement": "Ke", "setting": "[12]", "value": 19, "unit": "nM"}, {"measurement": "IC50", "setting": "[13]", "value": 21.5, "unit": "nM"}, {"measurement": "Ki", "setting": "[14]", "value": 1.08, "unit": "nM"}, {"measurement": "Activity", "setting": "[15]", "value": "Dose-dependent effect"}]}, {"smiles": "CN1CC[C@]23c4c5ccc(O)c4O[C@H]2[C@@H](O)C=C[C@H]3[C@H]1C5", "values": [{"measurement": "Activity", "setting": "[10]", "value": "inactive"}]}, {"smiles": "C[C@H]1[C@H]2Cc3ccc(O)cc3[C@]1(C)CCN2C[C@@H](O)c1ccccc1", "values": [{"measurement": "Ratio Ki", "setting": "[1]", "value": 49}, {"measurement": "Ke", "setting": "[2]", "value": 9, "unit": "nM"}, {"measurement": "Ratio Ki", "setting": "[3]", "value": 1.6}, {"measurement": "Ki", "setting": "[5]", "value": 0.8, "unit": "nM"}, {"measurement": "Ratio Ki", "setting": "[6]", "value": 4.44}, {"measurement": "Ki", "setting": "[7]", "value": 2.22, "unit": "nM"}, {"measurement": "IC50", "setting": "[8]", "value": 11.8, "unit": "nM"}, {"measurement": "Activity", "setting": "[9]", "value": "inactive"}, {"measurement": "Ke", "setting": "[11]", "value": 5.4, "unit": "nM"}, {"measurement": "Ke", "setting": "[12]", "value": 21, "unit": "nM"}, {"measurement": "IC50", "setting": "[13]", "value": 9.9, "unit": "nM"}, {"measurement": "Ki", "setting": "[14]", "value": 0.5, "unit": "nM"}, {"measurement": "Activity", "setting": "[15]", "value": "Dose-dependent effect"}]}, {"smiles": "C[C@H]1[C@H]2Cc3ccc(O)cc3[C@]1(C)CCN2C[C@H](O)c1ccccc1", "values": [{"measurement": "Ratio Ki", "setting": "[1]", "value": 15}, {"measurement": "Ke", "setting": "[2]", "value": 20, "unit": "nM"}, {"measurement": "Ratio Ki", "setting": "[3]", "value": 3.88}, {"measurement": "Ki", "setting": "[5]", "value": 9.6, "unit": "nM"}, {"measurement": "Ratio Ki", "setting": "[6]", "value": 2.95}, {"measurement": "Ki", "setting": "[7]", "value": 7.3, "unit": "nM"}, {"measurement": "IC50", "setting": "[8]", "value": 10.8, "unit": "nM"}, {"measurement": "Activity", "setting": "[9]", "value": "inactive"}, {"measurement": "Ke", "setting": "[11]", "value": 4, "unit": "nM"}, {"measurement": "Ke", "setting": "[12]", "value": 35, "unit": "nM"}, {"measurement": "IC50", "setting": "[13]", "value": 49.2, "unit": "nM"}, {"measurement": "Ki", "setting": "[14]", "value": 2.47, "unit": "nM"}, {"measurement": "Activity", "setting": "[15]", "value": "Dose-dependent effect"}]}, {"smiles": "C[C@H]1[C@H]2Cc3ccc(O)cc3[C@]1(C)CCN2CCC(=O)Nc1ccccc1", "values": [{"measurement": "Ke", "setting": "[2]", "value": 10.8, "unit": "nM"}, {"measurement": "Ratio Ki", "setting": "[3]", "value": 33.8}, {"measurement": "Ratio Ki", "setting": "[6]", "value": 132}, {"measurement": "IC50", "setting": "[8]", "value": 1240, "unit": "nM"}, {"measurement": "Ke", "setting": "[12]", "value": 2.3, "unit": "nM"}, {"measurement": "IC50", "setting": "[13]", "value": 1.9, "unit": "nM"}]}, {"smiles": "C[C@H]1[C@H]2Cc3ccc(O)cc3[C@]1(C)CCN2CC(C)(O)c1ccccc1", "note": "(stereo partly specified)", "values": [{"measurement": "Ratio Ki", "setting": "[1]", "value": 10}, {"measurement": "Ratio Ki", "setting": "[3]", "value": 2.66}, {"measurement": "Ki", "setting": "[5]", "value": 160, "unit": "nM"}, {"measurement": "Ratio Ki", "setting": "[6]", "value": 0.17}, {"measurement": "Ki", "setting": "[7]", "value": 10.5, "unit": "nM"}, {"measurement": "IC50", "setting": "[8]", "value": 794, "unit": "nM"}, {"measurement": "IC50", "setting": "[13]", "value": 194.4, "unit": "nM"}, {"measurement": "Ki", "setting": "[14]", "value": 60, "unit": "nM"}]}]}
